Measurements published in ChEMBL document CHEMBL1157882, “Novel 2-[(benzylamino)methyl]pyrrolidine-3,4-diol derivatives as alpha-mannosidase inhibitors and with antitumor activities against hematological and solid malignancies” (Bioorg Med Chem, 2010).
Calls of active or inactive are those of the source. No cut-off for these calls is given here.

Assays:
[1] = tested on: Oryza sativa; test: Inhibition of alpha-glucosidase from rice at 1 mM at pH 4
How it was run: (§1)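 Glycosidase panel of commercial enzymes assayed at each enzyme's optimal pH with compound at 1 mM; percentage inhibition of enzyme activity calculated.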

[2] = target: Glucoamylase (Aspergillus niger) (UniProt P69328); test: Inhibition of amyloglucosidase from Aspergillus niger at 1 mM at pH 5; how it was run: as §1
Sequence of Glucoamylase (Aspergillus niger) (P69328 whole entry): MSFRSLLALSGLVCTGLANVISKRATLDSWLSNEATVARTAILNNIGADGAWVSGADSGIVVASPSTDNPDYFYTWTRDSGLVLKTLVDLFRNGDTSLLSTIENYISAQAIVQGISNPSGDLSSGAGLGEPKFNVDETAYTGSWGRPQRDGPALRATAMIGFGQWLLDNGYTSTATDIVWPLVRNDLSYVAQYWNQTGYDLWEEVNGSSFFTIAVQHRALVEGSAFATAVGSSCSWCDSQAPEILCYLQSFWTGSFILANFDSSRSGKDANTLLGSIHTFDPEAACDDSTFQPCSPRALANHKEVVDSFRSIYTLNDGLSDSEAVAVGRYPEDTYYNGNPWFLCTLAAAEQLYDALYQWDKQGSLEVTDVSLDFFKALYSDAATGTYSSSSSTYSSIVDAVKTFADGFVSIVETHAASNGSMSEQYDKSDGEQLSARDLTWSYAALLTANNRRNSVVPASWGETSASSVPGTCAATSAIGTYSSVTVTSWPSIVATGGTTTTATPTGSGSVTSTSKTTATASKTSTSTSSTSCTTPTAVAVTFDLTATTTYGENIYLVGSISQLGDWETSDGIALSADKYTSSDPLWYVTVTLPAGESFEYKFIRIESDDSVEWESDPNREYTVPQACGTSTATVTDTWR

[3] = tested on: Prunus dulcis; test: Inhibition of beta-glucosidase from almond at 1 mM at pH 5; how it was run: as §1
[4] = tested on: Canavalia ensiformis; test: Inhibition of alpha-mannosidase from jack bean at 1 mM at pH 5; how it was run: as §1
[5] = Inhibition of alpha-mannosidase from jack bean at pH 5; design: species or system Canavalia ensiformis
[6] = tested on: Helix pomatia; test: Inhibition of beta-mannosidase from snail at pH 4; design: concentration or dose not given beside the values; settings: concentration not given here
[7] = tested on: Aspergillus niger; test: Inhibition of beta-xylosidase from Aspergillus niger at pH 5; design: concentration or dose not given beside the values; settings: concentration not given here
[8] = tested on: Canavalia ensiformis; test: Inhibition of beta-N-acetylglucosaminidase from jack bean at pH 5; design: concentration or dose not given beside the values; settings: concentration not given here
[9] = species on record: Bos taurus; test: Inhibition of beta-N-acetylglucosaminidase from bovine kidney at pH 4; design: concentration or dose not given beside the values; settings: concentration not given here
[10] = tested on: U-266; test: Cytotoxicity against human U266 cells after 72 hrs by colorimetric assay; assay type: functional, cell-based
How it was run: (§2)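 Cells grown in McCoy's medium (adherent lines) or RPMI-1640 (U266), each with 10% FBS, L-glutamine and antibiotics, at 37 °C in 5% CO₂. Compound dissolved as a 100 mM DMSO stock, final DMSO ≤0.4%. Cells were exposed for 72 h across a 10^-2 to 400 µM range. Viability was read by CellTiter 96 Aqueous (2–4 h incubation, absorbance 490 nm). Triplicate wells; IC50 from curve fitting.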

[11] = tested on: Jurkat; test: Cytotoxicity against human Jurkat cells after 72 hrs by colorimetric assay; assay type: functional, cell-based
[12] = Cytotoxicity against human U87 cells after 72 hrs by colorimetric assay; assay type: functional, cell-based, U-87MG ATCC; how it was run: as §2
[13] = tested on: PC-3; test: Cytotoxicity against human PC3 cells after 72 hrs by colorimetric assay; assay type: functional, cell-based; how it was run: as §2
[14] = tested on: A549; test: Cytotoxicity against human A549 cells after 72 hrs by colorimetric assay; assay type: functional, cell-based; how it was run: as §2
[15] = tested on: MCF7; test: Cytotoxicity against human MCF7 cells after 72 hrs by colorimetric assay; assay type: functional, cell-based; how it was run: as §2
[16] = tested on: MDA-MB-231; test: Cytotoxicity against human MDA-MB-231 cells after 72 hrs by colorimetric assay; assay type: functional, cell-based; how it was run: as §2
[17] = tested on: BT-474; test: Cytotoxicity against human BT474 cells after 72 hrs by colorimetric assay; assay type: functional, cell-based; how it was run: as §2
[18] = tested on: SK-BR-3; test: Cytotoxicity against human SKBR3 cells after 72 hrs by colorimetric assay; assay type: functional, cell-based; how it was run: as §2
[19] = target: T1, Tissue alpha-L-fucosidase (Bos taurus) (UniProt Q2KIM0); test: Inhibition of alpha-L-fucosidase from bovine kidney at 1 mM at pH 6; how it was run: as §1
T1 sequence (whole entry): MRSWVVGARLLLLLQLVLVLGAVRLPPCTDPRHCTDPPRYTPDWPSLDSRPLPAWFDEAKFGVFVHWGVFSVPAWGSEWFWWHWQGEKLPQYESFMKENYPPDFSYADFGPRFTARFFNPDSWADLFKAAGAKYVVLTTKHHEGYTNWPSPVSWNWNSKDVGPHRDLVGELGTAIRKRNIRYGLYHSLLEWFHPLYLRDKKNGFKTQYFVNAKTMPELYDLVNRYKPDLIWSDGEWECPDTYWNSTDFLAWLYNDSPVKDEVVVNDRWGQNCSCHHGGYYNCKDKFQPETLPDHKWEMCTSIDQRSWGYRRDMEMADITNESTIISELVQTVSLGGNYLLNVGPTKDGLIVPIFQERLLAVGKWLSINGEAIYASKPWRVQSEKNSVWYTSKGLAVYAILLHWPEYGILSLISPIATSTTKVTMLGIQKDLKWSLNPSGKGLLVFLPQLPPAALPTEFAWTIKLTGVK

[20] = target: Alpha-galactosidase (Coffea arabica) (UniProt Q42656); test: Inhibition of alpha-galactosidase from coffee beans at 1 mM at pH 6; how it was run: as §1
Sequence of Alpha-galactosidase (Coffea arabica) (Q42656 16-378 limits assumed): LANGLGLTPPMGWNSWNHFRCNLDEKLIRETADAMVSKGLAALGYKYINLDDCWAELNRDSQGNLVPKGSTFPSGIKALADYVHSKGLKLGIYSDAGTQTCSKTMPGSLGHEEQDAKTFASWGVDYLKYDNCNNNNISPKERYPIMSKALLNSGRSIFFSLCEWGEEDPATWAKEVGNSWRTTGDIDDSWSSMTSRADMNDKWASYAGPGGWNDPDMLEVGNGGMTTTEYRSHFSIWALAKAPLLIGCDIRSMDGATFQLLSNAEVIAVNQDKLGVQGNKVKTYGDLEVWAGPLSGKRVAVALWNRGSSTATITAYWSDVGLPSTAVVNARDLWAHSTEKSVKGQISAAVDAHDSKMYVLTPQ

[21] = target: Beta-galactosidase (Escherichia coli) (UniProt Q8VNN2); test: Inhibition of beta-galactosidase from Escherichia coli at 1 mM at pH 7; how it was run: as §1
Sequence of Beta-galactosidase (Escherichia coli) (Q8VNN2 whole entry, looked up): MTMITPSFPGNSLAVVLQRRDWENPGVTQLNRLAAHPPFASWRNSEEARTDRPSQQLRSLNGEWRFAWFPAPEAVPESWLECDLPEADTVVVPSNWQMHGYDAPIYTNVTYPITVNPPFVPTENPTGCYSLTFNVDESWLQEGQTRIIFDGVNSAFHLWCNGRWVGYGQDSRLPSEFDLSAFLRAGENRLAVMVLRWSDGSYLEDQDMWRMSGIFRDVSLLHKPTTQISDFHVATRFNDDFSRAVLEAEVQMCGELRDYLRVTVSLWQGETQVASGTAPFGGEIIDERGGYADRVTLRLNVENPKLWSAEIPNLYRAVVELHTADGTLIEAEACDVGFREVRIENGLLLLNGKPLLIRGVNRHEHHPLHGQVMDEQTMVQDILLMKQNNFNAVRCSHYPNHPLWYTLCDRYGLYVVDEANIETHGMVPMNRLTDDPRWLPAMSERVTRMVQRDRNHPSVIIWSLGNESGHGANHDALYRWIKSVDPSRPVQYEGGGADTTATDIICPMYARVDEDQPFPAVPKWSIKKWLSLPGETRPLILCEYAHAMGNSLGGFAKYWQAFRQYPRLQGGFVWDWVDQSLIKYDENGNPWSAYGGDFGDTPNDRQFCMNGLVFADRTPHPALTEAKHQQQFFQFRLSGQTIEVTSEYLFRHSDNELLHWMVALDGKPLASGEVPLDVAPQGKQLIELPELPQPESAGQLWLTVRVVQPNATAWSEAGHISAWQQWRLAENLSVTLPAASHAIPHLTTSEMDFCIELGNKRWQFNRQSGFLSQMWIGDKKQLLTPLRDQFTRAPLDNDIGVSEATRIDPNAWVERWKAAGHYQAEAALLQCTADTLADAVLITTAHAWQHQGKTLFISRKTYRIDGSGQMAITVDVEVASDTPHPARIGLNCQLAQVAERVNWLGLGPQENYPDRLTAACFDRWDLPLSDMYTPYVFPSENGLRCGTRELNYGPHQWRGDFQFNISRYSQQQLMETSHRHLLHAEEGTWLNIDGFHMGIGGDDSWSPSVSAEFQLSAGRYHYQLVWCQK

[22] = target: T2, Beta-galactosidase (Aspergillus oryzae) (UniProt Q2U7N3); test: Inhibition of beta-galactosidase from Aspergillus oryzae at 1 mM at pH 4; how it was run: as §1
T2 sequence (whole entry): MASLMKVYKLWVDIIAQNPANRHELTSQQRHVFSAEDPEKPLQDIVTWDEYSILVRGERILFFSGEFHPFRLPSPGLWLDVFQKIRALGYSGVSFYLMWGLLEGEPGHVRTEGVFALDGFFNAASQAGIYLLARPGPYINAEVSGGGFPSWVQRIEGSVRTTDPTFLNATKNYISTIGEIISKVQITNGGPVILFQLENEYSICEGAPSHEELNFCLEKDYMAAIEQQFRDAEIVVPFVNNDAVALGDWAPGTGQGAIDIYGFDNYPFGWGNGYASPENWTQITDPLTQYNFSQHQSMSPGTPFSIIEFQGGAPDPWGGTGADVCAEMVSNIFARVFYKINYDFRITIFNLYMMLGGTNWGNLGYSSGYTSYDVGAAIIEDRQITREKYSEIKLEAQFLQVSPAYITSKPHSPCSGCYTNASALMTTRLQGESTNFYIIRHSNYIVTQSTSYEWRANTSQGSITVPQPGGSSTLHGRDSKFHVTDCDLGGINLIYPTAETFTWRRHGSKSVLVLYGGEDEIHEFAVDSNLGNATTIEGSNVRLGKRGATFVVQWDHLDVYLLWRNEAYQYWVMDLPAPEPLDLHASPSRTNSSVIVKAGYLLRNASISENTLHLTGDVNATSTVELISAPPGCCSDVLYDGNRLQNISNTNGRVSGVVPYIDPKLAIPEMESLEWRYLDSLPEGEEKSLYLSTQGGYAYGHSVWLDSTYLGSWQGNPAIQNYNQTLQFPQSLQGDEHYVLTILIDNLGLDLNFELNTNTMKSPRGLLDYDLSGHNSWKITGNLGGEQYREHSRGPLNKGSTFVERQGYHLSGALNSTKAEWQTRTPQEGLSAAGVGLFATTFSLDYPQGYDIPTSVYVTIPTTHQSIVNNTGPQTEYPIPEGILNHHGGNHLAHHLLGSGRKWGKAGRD

[23] = tested on: Saccharomyces cerevisiae; test: Inhibition of alpha-glucosidase from yeast at 1 mM at pH 7; how it was run: as §1
[24] = tested on: Jurkat; test: Cytotoxicity in human Jurkat cells overexpressing Bcl2 assessed as cell death at 2 uM after 72 hrs by propidium iodide-staining based flow cytometry; assay type: functional
How it was run: (§3)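 Jurkat T cells stably overexpressing Bcl-2, plus vector controls, in RPMI-1640 with 10% FBS. Seeded at 4×10⁴ per well and treated for 72 h with 40 µM etoposide, 2 µM doxorubicin or 50 µM compound. Dead cells counted by propidium iodide staining and flow cytometry; means of triplicates with SD.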

[25] = tested on: Jurkat; test: Cytotoxicity in human Jurkat cells overexpressing Bcl2 assessed as cell death at 40 uM after 72 hrs by propidium iodide-staining based flow cytometry; assay type: functional; how it was run: as §3
[26] = Homo sapiens, U-266, 72 h, read-out: IC50
[27] = Homo sapiens, Jurkat, 72 h, read-out: IC50
[28] = Homo sapiens, U-87 MG, 72 h, read-out: IC50
[29] = Homo sapiens, PC-3, 72 h, read-out: IC50
[30] = Homo sapiens, A549, 72 h, read-out: IC50
[31] = Homo sapiens, MCF7, 72 h, read-out: IC50
[32] = Homo sapiens, MDA-MB-231, 72 h, read-out: IC50
[33] = Homo sapiens, BT-474, 72 h, read-out: IC50
[34] = Homo sapiens, SK-BR-3, 72 h, read-out: IC50

| Compound | inhibition [1] [%] | inhibition [2] [%] | inhibition [3] [%] | inhibition [4] [%] | IC50 [5] [µM] | Ki [5] [µM] | inhibition [6] [%] | inhibition [7] [%] | inhibition [8] [%] | inhibition [9] [%] | inhibition [19] [%] | inhibition [20] [%] | inhibition [21] [%] | inhibition [22] [%] | inhibition [23] [%] | IC50 [10, 26] [µM] | IC50 [11, 27] [µM] | IC50 [12, 28] [µM] | IC50 [13, 29] [µM] | IC50 [14, 30] [µM] | further results |
| --- | --- | --- | --- | --- | --- | --- | --- | --- | --- | --- | --- | --- | --- | --- | --- | --- | --- | --- | --- | --- | --- |
| OC[C@H](NC[C@H]1NC[C@H](O)[C@@H]1O)c1ccc(OCc2ccccc2)cc1 | < 10 | < 10 | 40 | 99 | 1.4 | 0.6 | < 10 | 45 | < 10 | < 10 | < 10 | < 10 | < 10 | < 10 | 45 | – | – | – | – | – | IC50 ([10]; u-266): Not Active; IC50 ([11]; jurkat): Not Active; IC50 ([12]; u-87mg atcc): Not Active; IC50 ([13]; pc-3): Not Active; IC50 ([14]; a549): Not Active; IC50 ([15]; mcf7): Not Active; IC50 ([16]; mda-mb-231): Not Active; IC50 ([17]; bt-474): Not Active; IC50 ([18]; sk-br-3): Not Active |
| C=CCOc1ccc([C@H](CO)NC[C@H]2NC[C@H](O)[C@@H]2O)cc1 | < 10 | < 10 | 72 | 99 | 0.9 | 0.5 | < 10 | 28 | < 10 | < 10 | < 10 | < 10 | < 10 | < 10 | 41 | > 200 | > 200 | > 200 | > 200 | > 200 | IC50 [15, 31]: > 200 µM; IC50 [16, 32]: > 200 µM; IC50 [17, 33]: > 200 µM; IC50 [18, 34]: > 200 µM |
| OC[C@H](NC[C@H]1NC[C@H](O)[C@@H]1O)c1ccc(-c2ccccc2)cc1 | < 10 | < 10 | 20 | 99 | 1.4 | 0.9 | < 10 | 50 | < 10 | < 10 | < 10 | < 10 | < 10 | < 10 | 24 | > 200 | > 200 | > 200 | > 200 | > 200 | IC50 [15, 31]: > 200 µM; IC50 [16, 32]: > 200 µM; IC50 [17, 33]: > 200 µM; IC50 [18, 34]: > 200 µM |
| COc1cccc2c1C(=O)c1c(O)c3c(c(O)c1C2=O)C[C@@](O)(C(=O)CO)C[C@@H]3O[C@H]1C[C@H](N)[C@H](O)[C@H](C)O1 | – | – | – | – | – | – | – | – | – | – | – | – | – | – | – | – | – | – | – | – | Activity [24]: inactive |
| COc1cc([C@@H]2c3cc4c(cc3[C@@H](O[C@@H]3O[C@@H]5CO[C@@H](C)O[C@H]5[C@H](O)[C@H]3O)[C@H]3COC(=O)[C@H]23)OCO4)cc(OC)c1O | – | – | – | – | – | – | – | – | – | – | – | – | – | – | – | – | – | – | – | – | Activity [25]: inactive |
| COc1ccc([C@H](CO)NC[C@H]2NC[C@H](O)[C@@H]2O)cc1 | < 10 | < 10 | 62 | 98 | 0.8 | 0.5 | < 10 | 28 | < 10 | < 10 | < 10 | < 10 | < 10 | < 10 | 41 | > 200 | > 200 | > 200 | > 200 | > 200 | IC50 [15, 31]: > 200 µM; IC50 [16, 32]: > 200 µM; IC50 [17, 33]: > 200 µM; IC50 [18, 34]: > 200 µM |
| OC[C@H](NC[C@H]1NC[C@H](O)[C@@H]1O)c1ccc(-c2ccsc2)cc1 | < 10 | < 10 | 36 | 97 | 1.1 | 0.8 | < 10 | 50 | < 10 | < 10 | < 10 | < 10 | < 10 | < 10 | < 10 | – | – | – | – | – | IC50 ([10]; u-266): Not Active; IC50 ([11]; jurkat): Not Active; IC50 ([12]; u-87mg atcc): Not Active; IC50 ([13]; pc-3): Not Active; IC50 ([14]; a549): Not Active; IC50 ([15]; mcf7): Not Active; IC50 ([16]; mda-mb-231): Not Active; IC50 ([17]; bt-474): Not Active; IC50 ([18]; sk-br-3): Not Active |
